This is an account of results in publication PMC2606940 (The Journal of General Physiology, 2009).

SMILES strings stand for the structures. Substitutions are numbered along the chain they refer to. Where two headings read alike, the source gives them in different places.

One assay addresses T1, CLC-0 E166S mutant (Torpedo marmorata, UniProt P21564, C212S/E166S).
T1 sequence (P21564 1-805 E166S/C212S): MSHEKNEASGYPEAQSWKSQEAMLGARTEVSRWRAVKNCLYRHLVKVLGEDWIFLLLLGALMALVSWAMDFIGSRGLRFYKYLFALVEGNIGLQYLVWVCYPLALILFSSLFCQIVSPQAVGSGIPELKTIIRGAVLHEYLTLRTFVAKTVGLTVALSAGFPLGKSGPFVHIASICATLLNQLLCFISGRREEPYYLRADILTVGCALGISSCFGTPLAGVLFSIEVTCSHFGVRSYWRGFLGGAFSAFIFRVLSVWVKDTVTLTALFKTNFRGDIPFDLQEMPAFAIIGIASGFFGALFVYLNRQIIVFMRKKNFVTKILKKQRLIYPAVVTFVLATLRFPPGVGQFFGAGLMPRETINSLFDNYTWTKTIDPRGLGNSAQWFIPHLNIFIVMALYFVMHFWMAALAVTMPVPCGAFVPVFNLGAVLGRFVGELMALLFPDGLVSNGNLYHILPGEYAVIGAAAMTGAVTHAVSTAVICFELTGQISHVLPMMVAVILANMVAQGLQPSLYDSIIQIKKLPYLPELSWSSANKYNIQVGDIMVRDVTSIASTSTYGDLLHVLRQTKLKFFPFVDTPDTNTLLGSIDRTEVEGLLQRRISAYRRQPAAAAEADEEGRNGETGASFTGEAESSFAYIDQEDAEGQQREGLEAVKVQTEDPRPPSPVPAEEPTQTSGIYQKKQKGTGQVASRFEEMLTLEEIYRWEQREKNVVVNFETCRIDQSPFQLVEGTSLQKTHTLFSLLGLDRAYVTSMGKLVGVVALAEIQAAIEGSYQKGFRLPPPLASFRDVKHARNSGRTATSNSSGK
It counts as cell-based. To be noted: read-out: Apparent affinity (K1/2). The method, boiled down: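 CLC-0 mutants (C212S background) were lipofectamine-transfected into HEK293 cells and recorded 1–3 d later from inside-out patches. Pipette and bath contained 130 mM NaCl, 5 MgCl2, 10 HEPES and 1 EGTA (pH 7.4). Test compound was perfused onto the cytoplasmic side. A +80 mV prepulse preceded steps to steady state. The last-10-ms current was normalized to bracketing blocker-free controls and fitted to a Langmuir function for K1/2.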

The next assay concerns the target T2, CLC-0 E166N mutant (Torpedo marmorata, UniProt P21564, C212S/E166N).
T2 sequence (P21564 1-805 E166N/C212S): T1 sequence (P21564 1-805 E166S/C212S) with S166N
It counts as cell-based. The settings on record: read-out: Apparent affinity (K1/2). Put shortly: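 CLC-0 mutants in the C212S background were transfected into HEK293 cells with lipofectamine and recorded 1–3 d later as excised inside-out patches. Both sides held 130 mM NaCl, 5 mM MgCl2, 10 mM HEPES and 1 mM EGTA, pH 7.4. CPA was perfused continuously onto the cytoplasmic face. Steady-state current over the last 10 ms was normalized to bracketing blocker-free controls and fitted to a Langmuir function for K1/2. Values are mean ± SEM of ~4–6 patches.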

As to `CCCCCCCC(=O)O` [octanoate], the IC50 at CLC-0 E166S mutant (−40 mV) is 855 ± 37 µM; on CLC-0 E166S mutant (−60 mV) it was 403 ± 22 µM; on CLC-0 E166S mutant (−80 mV), 198 ± 11 µM; on CLC-0 E166S mutant (−100 mV), 100 ± 9 µM; on CLC-0 E166S mutant (−120 mV), 50 ± 3 µM; on CLC-0 E166S mutant (−140 mV) it was 26 ± 3 µM. For the same compound, the IC50 at CLC-0 E166S mutant (−160 mV) worked out at 16 ± 2 µM; on CLC-0 E166N mutant (−40 mV), 4930 ± 180 µM; on CLC-0 E166N mutant (−60 mV), 2550 ± 47 µM; at CLC-0 E166N mutant (−80 mV), 1340 ± 29 µM; at CLC-0 E166N mutant (−100 mV) it was 694 ± 18 µM; on CLC-0 E166N mutant (−120 mV), 380 ± 9 µM. Further, the IC50 at CLC-0 E166N mutant (−140 mV) was 212 ± 4 µM; on CLC-0 E166N mutant (−160 mV), 125 ± 2 µM.
`O=C(O)COc1ccc(Cl)cc1` [CPA, p-chlorophenoxy acetate]: the IC50 at CLC-0 E166S mutant (−40 mV) came to 641 ± 36 µM; at CLC-0 E166S mutant (−60 mV), 342 ± 15 µM; on CLC-0 E166S mutant (−80 mV), 179 ± 7 µM; on CLC-0 E166S mutant (−100 mV), 104 ± 4 µM; on CLC-0 E166S mutant (−120 mV), 58 ± 3 µM; at CLC-0 E166S mutant (−140 mV) it was 35 ± 2 µM. The IC50 stood at 21 ± 1 µM at CLC-0 E166S mutant (−160 mV); 9750 ± 570 µM at CLC-0 E166N mutant (−40 mV); 5780 ± 220 µM on CLC-0 E166N mutant (−60 mV); 3270 ± 90 µM on CLC-0 E166N mutant (−80 mV); 1850 ± 40 µM at CLC-0 E166N mutant (−100 mV); 1060 ± 20 µM at CLC-0 E166N mutant (−120 mV). The results for the IC50 at CLC-0 E166N mutant (−140 mV) and on CLC-0 E166N mutant (−160 mV) were 620 ± 20 µM and 380 ± 10 µM, respectively.
